This passage reports IC50 and logD results from ChEMBL document CHEMBL1126905, “Inhibitors of cholesterol biosynthesis. 2. 3,5-Dihydroxy-7-(N-pyrrolyl)-6-heptenoates, a novel series of HMG-CoA reductase inhibitors” (J Med Chem, 1993).

Data set [1] concerns the target T1, 3-hydroxy-3-methylglutaryl-coenzyme A reductase (Rattus norvegicus, UniProt P51639).
T1 sequence (P51639 whole entry): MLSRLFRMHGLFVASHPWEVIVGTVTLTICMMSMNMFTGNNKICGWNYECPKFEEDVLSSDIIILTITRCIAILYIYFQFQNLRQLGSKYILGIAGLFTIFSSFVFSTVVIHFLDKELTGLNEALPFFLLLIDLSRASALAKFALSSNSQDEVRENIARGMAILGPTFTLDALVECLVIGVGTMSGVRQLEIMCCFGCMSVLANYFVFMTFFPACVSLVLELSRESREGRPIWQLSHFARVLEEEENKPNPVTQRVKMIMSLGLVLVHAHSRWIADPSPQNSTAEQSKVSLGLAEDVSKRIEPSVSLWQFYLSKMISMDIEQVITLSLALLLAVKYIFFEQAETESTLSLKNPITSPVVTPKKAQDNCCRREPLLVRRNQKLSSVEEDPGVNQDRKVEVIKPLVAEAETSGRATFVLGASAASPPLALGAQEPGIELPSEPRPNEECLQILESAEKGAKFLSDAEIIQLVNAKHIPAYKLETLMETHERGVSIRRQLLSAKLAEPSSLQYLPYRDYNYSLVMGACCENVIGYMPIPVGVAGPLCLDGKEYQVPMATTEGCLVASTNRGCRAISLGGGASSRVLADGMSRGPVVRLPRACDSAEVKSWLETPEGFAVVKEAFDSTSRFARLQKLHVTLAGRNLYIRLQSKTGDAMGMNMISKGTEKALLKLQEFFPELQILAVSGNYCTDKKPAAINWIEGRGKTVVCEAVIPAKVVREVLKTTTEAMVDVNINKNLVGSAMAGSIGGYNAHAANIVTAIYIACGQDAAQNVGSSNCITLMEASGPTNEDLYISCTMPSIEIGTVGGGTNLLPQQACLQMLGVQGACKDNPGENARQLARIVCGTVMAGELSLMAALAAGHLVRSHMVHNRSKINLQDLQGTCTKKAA
In words: Inhibition of rat liver microsomal HMG-CoA reductase. A digest of the protocol: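 Test agents run as sodium salts of the dihydroxy carboxylic acids, against rat liver microsomal enzyme. Five dose levels per inhibitor, at least in duplicate, on at least two separate occasions. IC50 given as the mean, with pravastatin sodium salt as reference.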

Data set [2] can be described thus: Lipophilicity was determined. The settings on record: octanol/water. It is filed as physicochemical.

In turn, `COC(=O)C[C@H](O)C[C@H](O)/C=C/n1c(C(C)C)cc(-c2cccc(Br)c2)c1-c1ccc(F)cc1` registered an IC50 in data set [1] of 0.5 nM. Further, the logD in data set [2] is 2.8.
The matching figures for `COC(=O)C[C@H](O)C[C@H](O)/C=C/n1c(C(C)C)cc(-c2cccc(Cl)c2)c1-c1ccc(F)cc1`: 2 nM and 2.57.
In the case of `COC(=O)C[C@H](O)C[C@H](O)/C=C/n1c(C(C)C)cc(-c2ccccc2)c1-c1ccc(F)cc1`, the IC50 in data set [1] amounted to 2 nM.
On the same count and under the same terms, the figure for `COC(=O)C[C@H](O)C[C@H](O)CCn1c(C(C)C)cc(-c2ccc(F)cc2)c1-c1ccc(F)cc1` is 105 nM; for `COC(=O)C[C@H](O)C[C@H](O)/C=C/n1c(C(C)C)cc(-c2ccccn2)c1-c1ccc(F)cc1` it is 2 nM; for `COC(=O)C[C@H](O)C[C@H](O)/C=C/n1c(C(C)C)cc(-c2ccc(F)cc2)c1-c1cccc(Br)c1` it is 69 nM.
Same read-out and setting: the figure for `COC(=O)C[C@H](O)C[C@H](O)/C=C/n1c(C(C)C)cc(-c2ccc(F)cc2)c1-c1ccccc1` is 25 nM.
In data set [1], `COC(=O)C[C@H](O)C[C@H](O)/C=C/n1c(C(C)C)cc(-c2ccc(F)cc2)c1-c1ccc(F)cc1` registered an IC50 of 2 nM. Besides, in data set [2], the logD stood at 2.1.
The matching figures for `COC(=O)C[C@H](O)C[C@H](O)/C=C/n1c(C(C)C)cc(-c2ccncc2)c1-c1ccc(F)cc1`: 5 nM and 0.9.
In data set [1], `COC(=O)C[C@H](O)C[C@H](O)/C=C/n1c(C(C)C)cc(-c2ccc(F)cc2)c1-c1cccc(Cl)c1` gave an IC50 of 71 nM.
Regarding `COC(=O)C[C@H](O)C[C@H](O)/C=C/n1c(-c2ccc(F)cc2)c(-c2ccc(F)cc2)c(Br)c1C(C)C`, the IC50 in data set [1] was found to be 0.3 nM.
Same read-out and setting: with `CC[C@H](C)C(=O)O[C@H]1C[C@@H](C)C=C2C=C[C@H](C)[C@H](CC[C@@H]3C[C@@H](O)CC(=O)O3)[C@H]21` [LOVASTATIN] the figure was 3 nM; with `CC[C@H](C)C(=O)O[C@H]1C[C@H](O)C=C2C=C[C@H](C)[C@H](CC[C@@H](O)C[C@@H](O)CC(=O)O)[C@H]21` [PRAVASTATIN SODIUM], 5 nM.
